Results: ChEMBL document CHEMBL4425150, “l-Cystine Diamides as l-Cystine Crystallization Inhibitors for Cystinuria” (J Med Chem, 2016)
The source made the active and inactive calls. No cut-off for these calls is given here.

Tests used:
[1] = Half life in pH 7.4 phosphate buffered saline at 100 uM at 37 degC by LC-MS/MS analysis; assay type: physicochemical; details: buffer, pH 7.4, 100 µM
Outline: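 Compound incubated in pH 7.4 phosphate buffered saline at 37 °C. Disappearance of parent followed over time by LC-MS, and half-life derived from that.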

Cystine [2] = assay: Inhibition of hexagonal L-cystine plate crystal growth assessed as step velocity for crystal growth rate at 45 uM after 25 mins by atomic force microscopic analysis relative to control
Outline: (§1)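 In situ AFM of step velocity on {100} steps of hexagonal L-cystine crystals in aqueous 2 mM L-cystine, with additive at 15, 30 or 45 μM. Result expressed as V/V0, where V0 is the velocity measured first without additive; the value is a range.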

Cystine [3] = assay: Potency index, ratio of L-cystine dimethyl ester concentration to compound concentration required to double metastable supersaturation range of L-cystine
Outline: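 Ratio is the EC2x of L-cystine dimethyl ester divided by the compound's EC2x. EC2x came from 72 h incubation at 25 °C in supersaturated L-cystine, with supernatant L-cystine measured by OPA/NBC fluorescence.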

Cystine [4] = assay: Inhibition of L-cystine stone formation in SLC3A1 knock out 129/C57BL6 mouse model of cystinuria at 29.3 umol/kg, po administered daily through gavage for 4 weeks; assay type: functional, organism-based
Outline: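 Male Slc3a1 knockout mice, groups of six or seven, dosed by daily gavage at 29.3 μmol/kg for 4 weeks. A parallel control group of seven mice received water only. Read-out is the fraction of mice forming stones.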

Cystine [5] = assay: Inhibition of hexagonal L-cystine plate crystal growth assessed as reduction in crystal mass yield at 15 to 45 uM after 25 mins by atomic force microscopic analysis
Cystine [6] = assay: Inhibition of L-cystine crystallization assessed as concentration required to double metastable supersaturation range of L-cystine after 72 hrs by OPA/NBC derivatization based fluorescence assay
Outline: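 Test solution (5 μL) added to 500 μL supersaturated L-cystine, then held at 25 °C for 72 h and centrifuged (10000 rpm, 4 min). Supernatant diluted 2-fold, reduced with DTT (rt, 10 min), alkylated with iodoacetic acid (rt, 15 min), then derivatized with OPA/NBC (3 min). Fluorescence read at Ex 355/Em 460 nm gives L-cystine concentration. EC2x is the inhibitor concentration doubling the lower-plateau L-cystine level.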

Cystine [7] = assay: Inhibition of hexagonal L-cystine plate crystal growth assessed as induction of plate to rod crystal morphology at 15 to 45 uM after 25 mins by atomic force microscopic analysis
[8] = Drug level in SLC3A1 knock out 129/C57BL6 mouse urine at 29.3 umol/kg, po administered daily through gavage for 1 week measured 4 hrs post last dose by LC-MS/MS analysis; assay type: ADME, organism-based; details: read-out: Drug uptake
Outline: (§2)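 Male mice, wild-type or Slc3a1 knockout, 4–5 per group, dosed by daily oral gavage at 29.3 μmol/kg for 1 week. Urine from each mouse collected individually over the 4 h right after the last dose. Compound in urine quantified by LC-MS/MS; pre-dose urine also tested.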

Cystine [9] = assay: Inhibition of hexagonal L-cystine plate crystal growth assessed as step velocity for crystal growth rate at 30 uM after 25 mins by atomic force microscopic analysis relative to control; outline: as §1
Cystine [10] = assay: Inhibition of hexagonal L-cystine plate crystal growth assessed as step velocity for crystal growth rate at 15 uM after 25 mins by atomic force microscopic analysis relative to control; outline: as §1
[11] = Drug level in 129/C57BL6 mouse urine at 29.3 umol/kg, po administered daily through gavage for 1 week measured 4 hrs post last dose by LC-MS/MS analysis; assay type: ADME, organism-based; details: read-out: Drug uptake; outline: as §2

Structure (SMILES): Cl.Cl.N[C@@H](CSSC[C@H](N)C(=O)N1CCOCC1)C(=O)N1CCOCC1
- t1/2 [1]: 46.2 days
- Ratio (Cystine [2]): 0.29 to 0.53
- Ratio (Cystine [3]): 7.4
- inhibition (Cystine [4]): inactive
- inhibition (Cystine [5]): Active
- CD (Cystine [6]): 0.86 µM
- inhibition (Cystine [7]): Active
- concentration at 4 h [8]: 2090 nM
- Ratio (Cystine [9]): 0.34 to 0.58
- Ratio (Cystine [10]): 0.44 to 0.65

Structure (SMILES): CN1CCN(C(=O)[C@@H](N)CSSC[C@H](N)C(=O)N2CCN(C)CC2)CC1.Cl.Cl.Cl.Cl
- t1/2 [1]: 19.8 days
- Ratio (Cystine [2]): 0.3 to 0.4
- Ratio (Cystine [3]): 24.5
- inhibition (Cystine [4]): Active
- inhibition (Cystine [5]): Active
- CD (Cystine [6]): 0.26 µM
- inhibition (Cystine [7]): Active
- concentration at 4 h [8]: 7590 nM
- concentration at 4 h [11]: 2100 nM
- Ratio (Cystine [9]): 0.32 to 0.5
- Ratio (Cystine [10]): 0.52 to 0.66

Structure (SMILES): COC(=O)[C@@H](N)CSSC[C@H](N)C(=O)OC
- t1/2 [1]: 0.11 days
- Ratio (Cystine [2]): 0.21 to 0.48
- inhibition (Cystine [5]): Active
- CD (Cystine [6]): 6.37 µM
- inhibition (Cystine [7]): Active
- Ratio (Cystine [9]): 0.27 to 0.54
- Ratio (Cystine [10]): 0.4 to 0.65
